Measured values from PMC10563180 (Current cancer drug targets, 2020).
Read-outs that look alike come from different tables or passages of the source.

Tests used:
[1] = test system: Difi cells; assay: Caspase 3/7 activity assay; format: cell-based, human; settings: 24 hours treatment, compared with Cetuximab
In short: (§1)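 Cells grown in DMEM with 10% FBS and penicillin/streptomycin at 37°C, 5% CO2, then seeded at 1×10^4 per well. […] Caspase 3/7 read by caspase-Glo, normalized to each line's untreated control (=1); mean of 6 wells ± standard deviation.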

[2] = target: PDGFrb (Homo sapiens, UniProt P09619); assay: Recombinant kinase 33P-ATP activity assay; format: biochemical
[3] = test system: HCT116 cells; assay: Caspase 3/7 activity assay; format: cell-based, human; settings: 24 hours treatment, up to 5μM
In short: as §1

[4] = target: FLT1/VEGFR1 (Homo sapiens, UniProt P17948); assay: Recombinant kinase 33P-ATP activity assay; format: biochemical
[5] = test system: DLD1 cells; assay: Cell growth inhibition; format: cell-based, human; settings: through apoptosis; more effective toward DLD1 cells
[6] = target: CDK2/cyclin A (Homo sapiens, UniProt P24941); assay: Recombinant kinase 33P-ATP activity assay; format: biochemical
[7] = target: FGFR2 (Homo sapiens, UniProt P21802); assay: Recombinant kinase 33P-ATP activity assay; format: biochemical
[8] = test system: HCT116 cells; assay: Western blot of signaling proteins; format: cell-based, human; settings: 48 hours, different concentrations
[9] = test system: C6 cells; assay: Western blot of signaling proteins; format: cell-based, rat; settings: 48 hours
In short: (§2)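 Cells exposed to indicated concentrations of test compound for 48 h. Harvested by trypsin/EDTA, lysed 15 min on ice in M-PER with protease inhibitors (10^7 cells/ml), cleared at 17000rpm for 30 min. Protein measured by Bradford; 30μg resolved by SDS-PAGE onto PVDF. Blocked in 5% milk/TBST; primary antibodies overnight at 4°C, HRP secondaries 1 h at room temperature; ECL detection with β-tubulin loading control.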

[10] = test system: C6 cells; assay: Cell growth inhibition; format: cell-based, rat; settings: through apoptosis
[11] = test system: DLD1 cells; assay: Western blot of signaling proteins; format: cell-based, human; settings: 48 hours, different concentrations
[12] = test system: HEK293 cells; assay: Western blot of signaling proteins; format: cell-based, human; settings: 48 hours
In short: as §2

[13] = target: PDGFRa (Homo sapiens, UniProt P16234); assay: Recombinant kinase 33P-ATP activity assay; format: biochemical
[14] = test system: colon and glioma cells; assay: FACS analysis of cell cycle distribution; format: cell-based; settings: all the cell lines, low concentrations, 48 hours
In short: (§3)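 Cells treated with test compound at several concentrations for 48 h. 1×10^6 cells trypsinized, washed in PBS and resuspended in 1% BSA/PBS. Fixed in 3 volumes of −20 °C ethanol for ≥1 h, washed twice, then stained ≥3 h at 4 °C at ~1×10^6 cells/ml in PI (50μg/ml), RNase A (0.5μg/ml) and 3.8mM sodium citrate. Flow cytometry, excitation 535nm, emission 617nm, ≥10,000 cells/sample.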

[15] = test system: HEK293 cells; assay: Caspase 3/7 activity assay; format: cell-based, human; settings: 24 hours treatment, 0.2, 1 and 5μM
In short: as §1

[16] = target: EGFr (Homo sapiens, UniProt P00533); assay: Recombinant kinase 33P-ATP activity assay; format: biochemical
Sequence of EGFr (P00533 25-1210): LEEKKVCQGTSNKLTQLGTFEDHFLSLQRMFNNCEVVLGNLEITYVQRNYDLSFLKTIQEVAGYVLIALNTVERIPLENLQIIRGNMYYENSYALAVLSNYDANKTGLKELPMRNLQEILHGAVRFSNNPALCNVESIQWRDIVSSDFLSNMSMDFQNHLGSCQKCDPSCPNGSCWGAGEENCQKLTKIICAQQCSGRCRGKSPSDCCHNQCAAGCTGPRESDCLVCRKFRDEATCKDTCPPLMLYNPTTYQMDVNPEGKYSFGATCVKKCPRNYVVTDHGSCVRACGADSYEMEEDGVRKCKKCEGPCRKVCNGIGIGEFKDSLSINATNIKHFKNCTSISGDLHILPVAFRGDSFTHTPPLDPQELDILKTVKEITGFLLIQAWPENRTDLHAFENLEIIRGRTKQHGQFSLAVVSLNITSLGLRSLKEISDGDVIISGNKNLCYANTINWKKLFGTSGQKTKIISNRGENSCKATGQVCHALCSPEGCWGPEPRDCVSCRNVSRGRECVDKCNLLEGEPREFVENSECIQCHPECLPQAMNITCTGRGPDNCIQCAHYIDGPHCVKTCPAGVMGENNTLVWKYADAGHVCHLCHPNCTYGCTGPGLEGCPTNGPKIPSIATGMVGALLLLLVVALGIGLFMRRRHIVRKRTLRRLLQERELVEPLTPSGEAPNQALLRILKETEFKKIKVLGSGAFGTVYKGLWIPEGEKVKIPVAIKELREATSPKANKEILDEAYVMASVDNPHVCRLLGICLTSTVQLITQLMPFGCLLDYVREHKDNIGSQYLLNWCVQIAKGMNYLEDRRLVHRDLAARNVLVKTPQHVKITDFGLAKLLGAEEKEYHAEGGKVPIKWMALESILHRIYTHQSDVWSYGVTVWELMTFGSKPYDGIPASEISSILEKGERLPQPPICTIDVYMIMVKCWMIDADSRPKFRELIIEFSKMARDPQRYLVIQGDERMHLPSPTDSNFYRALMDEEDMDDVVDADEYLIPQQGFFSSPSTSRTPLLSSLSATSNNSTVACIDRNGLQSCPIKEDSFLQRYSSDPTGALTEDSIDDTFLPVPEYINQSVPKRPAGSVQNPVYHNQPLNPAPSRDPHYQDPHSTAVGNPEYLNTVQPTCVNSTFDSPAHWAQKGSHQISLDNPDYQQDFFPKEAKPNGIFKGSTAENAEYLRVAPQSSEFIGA

[17] = test system: C6 cells; assay: Caspase 3/7 activity assay; format: cell-based, rat; settings: 24 hours treatment, any of the tested concentrations
[18] = target: KDR/VEGFR2 (Homo sapiens, UniProt P35968); assay: Recombinant kinase 33P-ATP activity assay; format: biochemical
Sequence of KDR/VEGFR2 (P35968 20-1356): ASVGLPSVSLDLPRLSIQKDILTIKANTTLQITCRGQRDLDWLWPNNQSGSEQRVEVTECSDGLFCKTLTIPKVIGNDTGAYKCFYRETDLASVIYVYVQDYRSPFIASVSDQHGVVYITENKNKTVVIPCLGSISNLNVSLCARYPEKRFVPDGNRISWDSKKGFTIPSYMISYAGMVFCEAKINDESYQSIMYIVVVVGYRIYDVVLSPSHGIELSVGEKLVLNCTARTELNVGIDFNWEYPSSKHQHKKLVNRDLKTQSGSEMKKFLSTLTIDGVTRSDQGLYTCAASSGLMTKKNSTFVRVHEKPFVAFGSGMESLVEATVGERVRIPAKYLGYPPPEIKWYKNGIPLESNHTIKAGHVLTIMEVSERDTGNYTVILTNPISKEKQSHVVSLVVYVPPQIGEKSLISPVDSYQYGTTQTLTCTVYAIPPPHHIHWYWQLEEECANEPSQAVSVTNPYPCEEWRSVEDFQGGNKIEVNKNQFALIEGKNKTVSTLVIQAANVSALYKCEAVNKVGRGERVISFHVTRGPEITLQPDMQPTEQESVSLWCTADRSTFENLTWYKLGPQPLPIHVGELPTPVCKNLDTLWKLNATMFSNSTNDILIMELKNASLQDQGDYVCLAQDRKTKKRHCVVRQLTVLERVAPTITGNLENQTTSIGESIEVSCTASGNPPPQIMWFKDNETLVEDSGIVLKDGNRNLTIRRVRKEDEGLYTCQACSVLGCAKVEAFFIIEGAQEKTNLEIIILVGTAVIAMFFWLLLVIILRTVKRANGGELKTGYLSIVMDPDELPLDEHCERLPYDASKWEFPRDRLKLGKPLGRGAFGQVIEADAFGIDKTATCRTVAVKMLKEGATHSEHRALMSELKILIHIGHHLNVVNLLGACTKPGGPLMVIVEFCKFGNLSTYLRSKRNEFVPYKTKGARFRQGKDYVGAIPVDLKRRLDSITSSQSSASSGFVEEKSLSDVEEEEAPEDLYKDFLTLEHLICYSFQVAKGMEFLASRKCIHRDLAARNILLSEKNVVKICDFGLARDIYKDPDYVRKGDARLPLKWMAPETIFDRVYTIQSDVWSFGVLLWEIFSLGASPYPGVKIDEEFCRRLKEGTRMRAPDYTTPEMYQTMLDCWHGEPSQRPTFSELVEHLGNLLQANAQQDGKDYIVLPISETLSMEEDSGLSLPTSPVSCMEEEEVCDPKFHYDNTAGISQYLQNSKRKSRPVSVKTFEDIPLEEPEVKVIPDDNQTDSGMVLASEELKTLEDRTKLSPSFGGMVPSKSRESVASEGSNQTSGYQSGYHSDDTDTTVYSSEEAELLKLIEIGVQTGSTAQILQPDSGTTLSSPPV

[19] = target: FGFR1 (Homo sapiens, UniProt P11362); assay: Recombinant kinase 33P-ATP activity assay; format: biochemical
Sequence of FGFR1 (P11362 22-822): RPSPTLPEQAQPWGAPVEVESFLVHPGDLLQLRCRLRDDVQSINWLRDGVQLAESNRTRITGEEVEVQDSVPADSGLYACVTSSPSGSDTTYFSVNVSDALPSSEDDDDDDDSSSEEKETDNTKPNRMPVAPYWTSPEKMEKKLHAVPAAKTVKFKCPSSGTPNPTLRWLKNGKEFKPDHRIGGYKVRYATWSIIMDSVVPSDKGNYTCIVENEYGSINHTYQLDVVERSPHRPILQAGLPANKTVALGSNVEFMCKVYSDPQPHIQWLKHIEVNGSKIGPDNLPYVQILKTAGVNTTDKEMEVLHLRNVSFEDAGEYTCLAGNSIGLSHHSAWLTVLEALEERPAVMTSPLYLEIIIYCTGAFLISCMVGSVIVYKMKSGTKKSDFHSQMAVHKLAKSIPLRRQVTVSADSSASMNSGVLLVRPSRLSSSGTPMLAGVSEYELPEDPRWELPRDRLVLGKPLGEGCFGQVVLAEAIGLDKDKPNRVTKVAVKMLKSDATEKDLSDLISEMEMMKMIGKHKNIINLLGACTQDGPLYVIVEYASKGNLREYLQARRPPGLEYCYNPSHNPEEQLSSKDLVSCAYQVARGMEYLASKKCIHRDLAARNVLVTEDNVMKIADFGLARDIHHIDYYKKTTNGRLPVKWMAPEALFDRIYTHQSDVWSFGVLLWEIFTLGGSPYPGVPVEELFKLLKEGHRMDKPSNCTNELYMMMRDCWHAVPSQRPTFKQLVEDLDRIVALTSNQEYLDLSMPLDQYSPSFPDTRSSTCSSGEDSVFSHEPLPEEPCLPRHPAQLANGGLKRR

[20] = test system: GPCR pathway genes in C6, HCT116, DLD1 and Difi cells; assay: GPCR signaling pathway profiling by real-time PCR; format: cell-based; settings: 5μM, 48 hours, all 4 cell lines
In short: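 Total RNA taken from C6, DLD1, HCT116 and Difi cells treated with or without 5μM test compound for 48 h, then reverse transcribed. DLD1 cDNA screened on an 82-gene human GPCR-pathway qPCR array, with control and treated expression compared by subtraction. Hits confirmed in C6 and the three colon lines by SYBR Green real-time PCR with primers in different coding regions.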

[21] = test system: HEK293 cells; assay: FACS analysis of cell cycle distribution; format: cell-based, human; settings: 48 hours
In short: as §3

[22] = target: ERBB2/HER2 (Homo sapiens, UniProt P04626); assay: Recombinant kinase 33P-ATP activity assay; format: biochemical
Sequence of ERBB2/HER2 (P04626 23-1255): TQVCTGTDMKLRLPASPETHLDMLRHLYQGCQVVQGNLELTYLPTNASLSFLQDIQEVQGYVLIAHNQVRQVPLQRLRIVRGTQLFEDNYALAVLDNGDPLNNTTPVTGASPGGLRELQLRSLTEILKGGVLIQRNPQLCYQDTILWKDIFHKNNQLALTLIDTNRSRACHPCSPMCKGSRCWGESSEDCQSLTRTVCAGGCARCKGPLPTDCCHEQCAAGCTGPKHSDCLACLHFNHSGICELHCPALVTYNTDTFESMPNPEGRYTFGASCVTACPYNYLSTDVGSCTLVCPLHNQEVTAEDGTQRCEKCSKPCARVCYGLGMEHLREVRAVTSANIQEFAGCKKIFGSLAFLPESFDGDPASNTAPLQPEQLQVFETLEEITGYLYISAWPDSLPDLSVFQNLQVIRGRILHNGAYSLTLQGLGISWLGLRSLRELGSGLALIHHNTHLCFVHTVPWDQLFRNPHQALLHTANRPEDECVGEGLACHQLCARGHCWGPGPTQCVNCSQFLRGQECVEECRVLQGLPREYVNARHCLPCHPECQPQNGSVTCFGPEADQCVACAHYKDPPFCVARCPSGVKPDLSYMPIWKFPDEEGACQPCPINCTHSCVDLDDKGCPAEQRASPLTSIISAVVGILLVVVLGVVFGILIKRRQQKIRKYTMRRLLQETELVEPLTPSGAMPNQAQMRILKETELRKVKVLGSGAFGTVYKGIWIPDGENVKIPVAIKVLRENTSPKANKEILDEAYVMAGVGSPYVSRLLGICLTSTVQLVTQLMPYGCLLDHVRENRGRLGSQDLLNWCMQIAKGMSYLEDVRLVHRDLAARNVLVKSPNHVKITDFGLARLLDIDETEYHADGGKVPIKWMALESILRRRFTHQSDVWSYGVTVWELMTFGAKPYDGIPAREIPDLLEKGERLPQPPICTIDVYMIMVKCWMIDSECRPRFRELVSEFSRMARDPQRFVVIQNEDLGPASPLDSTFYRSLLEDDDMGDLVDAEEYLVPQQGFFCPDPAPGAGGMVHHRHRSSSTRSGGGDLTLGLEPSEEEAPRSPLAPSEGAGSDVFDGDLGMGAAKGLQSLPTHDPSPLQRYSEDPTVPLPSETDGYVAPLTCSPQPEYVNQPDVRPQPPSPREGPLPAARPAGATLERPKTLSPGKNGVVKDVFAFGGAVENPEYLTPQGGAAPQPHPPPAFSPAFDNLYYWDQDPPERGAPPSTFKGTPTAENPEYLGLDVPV

[23] = test system: DLD1 cells; assay: Caspase 3/7 activity assay; format: cell-based, human; settings: 24 hours treatment, 0.2, 1 and 5μM
In short: as §1

[24] = target: c-Src (Homo sapiens, UniProt P12931); assay: Recombinant kinase 33P-ATP activity assay; format: biochemical
Sequence of c-Src (P12931 whole entry): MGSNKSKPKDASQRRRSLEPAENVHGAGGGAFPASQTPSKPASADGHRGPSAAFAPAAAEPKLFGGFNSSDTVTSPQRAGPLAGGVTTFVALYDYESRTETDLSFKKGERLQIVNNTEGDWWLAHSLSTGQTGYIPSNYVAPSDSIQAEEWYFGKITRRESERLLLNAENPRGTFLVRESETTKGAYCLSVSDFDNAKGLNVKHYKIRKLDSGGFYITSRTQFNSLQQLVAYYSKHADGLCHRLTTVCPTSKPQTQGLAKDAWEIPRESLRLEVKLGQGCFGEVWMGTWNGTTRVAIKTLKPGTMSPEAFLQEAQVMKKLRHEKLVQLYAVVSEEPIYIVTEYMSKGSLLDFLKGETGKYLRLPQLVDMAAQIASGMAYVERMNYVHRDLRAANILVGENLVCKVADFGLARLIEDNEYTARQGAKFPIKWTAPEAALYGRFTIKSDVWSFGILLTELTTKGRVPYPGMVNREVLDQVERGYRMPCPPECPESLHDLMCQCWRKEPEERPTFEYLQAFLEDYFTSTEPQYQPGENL

[25] = read-out: % Enzyme Activity (Relative to DMSO Controls – 100%) Data 1
[26] = read-out: % Enzyme Activity (Relative to DMSO Controls – 100%) Data 2

CCn1c2ccccc2c2cc(N/N=C3/C(=O)NN=C3C)ccc21 [VUGX01, (4E)-4-[2-(9-ethyl-9H-carbazol-3-yl)hydrazin-1-ylidene]-3-methyl-4,5-dihydro-1H-pyrazol-5-one]
caspase activation [1]: less potent but is effective | remaining activity at 1 µM [2, 25]: 100% | remaining activity at 1 µM [2, 26]: 99.9% | caspase 3/7 activation [3]: minimal effect | remaining activity at 1 µM [4, 25]: 100% | remaining activity at 1 µM [4, 26]: 99.8% | cell growth [5]: can inhibit the growth | inhibition on CDK2 ([6]; 1μM): 6% | remaining activity at 1 µM [6, 25]: 94.4% | remaining activity at 1 µM [6, 26]: 94.2% | inhibition at 1 µM ([6]; read-out: inhibition on CDK2, 1μM): 5 to 6% | remaining activity at 1 µM [7, 25]: 96.1% | remaining activity at 1 µM [7, 26]: 94.9% | p-c-raf (Ser259) and map2k level [8]: increased at low concentrations and decreased at high concentrations | phosphorylation of AKT at serine 473 [9]: minor increase | cell growth [10]: can inhibit the growth | p-c-raf (Ser259) and map2k level [11]: increased at low concentrations and decreased at high concentrations | effect on tested proteins (p-c-raf, map2k, AKT, p-AKT) [12]: no effect | remaining activity at 1 µM [13, 25]: 96.3% | remaining activity at 1 µM [13, 26]: 96.2% | effects on G1 or G2/M phases [14]: minimal effects | caspase 3/7 activation [15]: only slight activation | effects on EGFr kinase activity ([16]; 1μM): minimal effects | remaining activity at 1 µM [16, 25]: 99.1% | remaining activity at 1 µM [16, 26]: 97.8% | caspase activation [17]: effectively activate | remaining activity at 1 µM [18, 25]: 98.3% | remaining activity at 1 µM [18, 26]: 98% | remaining activity at 1 µM [19, 25]: 107% | remaining activity at 1 µM [19, 26]: 104% | expression of AGT, AGTR1, AGTR2, GCGR, MMP9, PIK3CG, PTGS2, SCTR, TSHR [20]: elevated | cell cycle distribution ([21]; 5μM): shifts the cell population from G1 to G2 phase | cell death (cells in sub G0 phase) [21]: noticeable amount of cell death | remaining activity at 1 µM [22, 25]: 99.3% | remaining activity at 1 µM [22, 26]: 98.2% | caspase 3/7 activation [23]: greatly activate | remaining activity at 1 µM [24, 25]: 99.2% | remaining activity at 1 µM [24, 26]: 99%
